T cruzi growth-1 = inhibitors of T. cruzi proliferation | T. cruzi beta-gal in NIH3T3, GalScreen luminescence, 90 h | inhibition, % at 8.34 µM | actives 5.9% (n = 77,000) | AID 624255;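 active = mean inhibition above about 93%, with at least 55% of replicates each passing it, limit read from the data, passing the limit was not always enough; inconclusive = only one of those two conditions holds; inactive = neither condition holds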
GASC1 inh = inhibitors of human demethylase GASC-1 KDM4C; Q9H3R0; GST-KDM4C 2-372, H3K9me3 peptide, LANCE TR-FRET; inhibition, % at 12.5 µM; actives 0.15% (n = 96,000);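 active = mean replicate inhibition above about 25%, with at least 55% of replicates also reaching it, limit read from the data, passing the limit was not always enough; inconclusive = only one of those two conditions met; inactive = neither condition met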
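Material: GST-tagged GASC-1 (JMJD2C) catalytic fragment, aa 2-372 / Quantity: enzyme final amount 10 nM / Medium: HEPES buffer, pH 7.5, plus ascorbate / Doses: one test concentration per compound / Incubation: 30 min reaction, 60 min detection, RT / Measured by: LANCE TR-FRET / Read-out: inhibition from TR-FRET ratio decrease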
IDH1 R132H inh = blocks human IDH1 R132H reductase activity | O75874 | diaphorase/resazurin fluorescence, 60 min | inhibition, % at 10 µM | actives 0.18% (n = 70,000) | AID 624101; in the data active = inhibition above about 34%; inconclusive = no clear call, values can overlap the other calls; inactive = below about 11%;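 also: 0% = DMSO and 100% = no enzyme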
Target sequence (O75874 whole entry R132H): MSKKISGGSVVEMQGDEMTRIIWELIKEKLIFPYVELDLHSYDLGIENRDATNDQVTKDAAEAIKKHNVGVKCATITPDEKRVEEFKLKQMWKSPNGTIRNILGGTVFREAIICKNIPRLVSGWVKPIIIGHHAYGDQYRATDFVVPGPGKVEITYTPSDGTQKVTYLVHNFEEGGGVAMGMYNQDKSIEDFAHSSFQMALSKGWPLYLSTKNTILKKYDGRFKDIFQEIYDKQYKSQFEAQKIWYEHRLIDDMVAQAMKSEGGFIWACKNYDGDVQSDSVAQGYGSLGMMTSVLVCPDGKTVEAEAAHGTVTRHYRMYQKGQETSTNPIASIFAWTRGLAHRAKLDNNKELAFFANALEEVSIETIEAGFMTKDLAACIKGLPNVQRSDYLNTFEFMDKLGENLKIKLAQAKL
T cruzi growth-2 = blocks T. cruzi growth in NIH3T3 host cells; shares compounds with T cruzi growth-1; AID 651739; inhibition, % at 8.35 µM; actives 72% (n = 5,600); T. cruzi beta-gal in NIH3T3, GalScreen luminescence, 90 h;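 active = mean replicate inhibition above about 95% and at least 55% of replicates individually reaching it, limit read from the data; inconclusive = only one of the two criteria is met; inactive = neither criterion is met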
T cruzi growth-3 = Trypanosoma cruzi proliferation inhibition | shares compounds with T cruzi growth-1 | T. cruzi beta-gal in NIH3T3, GalScreen luminescence, 90 h | inhibition, % at 2.09 µM | actives 21% (n = 5,600) | AID 651740;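 active = mean inhibition above about 95%, with at least 55% of replicates also reaching it, limit read from the data; inconclusive = meets just one of the two conditions; inactive = meets neither condition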;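 also: plate controls were neutral control median for no effect and positive control median for full effect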
NIH3T3 tox = kills mouse NIH/3T3 fibroblasts; NIH/3T3 viability, CellTiter-Glo ATP luminescence, 90 h; shares compounds with T cruzi growth-1; cytotoxicity (signal decrease), % at 8.35 µM; actives 14% (n = 5,600); AID 651742;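 active = mean signal decrease across replicates above about 35% based on untreated-well scatter, with enough replicates individually passing, limit read from the data; inconclusive = no rule stated though some were filed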;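 also: 0% = median of neutral control wells and 100% = median of positive control wells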
3T3 cytotox 2 = NIH/3T3 (mouse) viability loss. shares compounds with T cruzi growth-1. actives 56% (n = 5,600). AID 651744. NIH/3T3 viability, CellTiter-Glo ATP luminescence, 90 h. inhibition, % at 24.9 µM;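 active = mean loss of cell viability signal at or above a set limit, and enough replicates individually reaching it; inconclusive = meets only the mean limit or only the replicate share; inactive = meets neither condition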;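 also: 0% = median of neutral control wells and 100% = median of positive control wells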
Active calls of the source: *; ? = inconclusive; / = not tested or not shown; ! = not active in a repeat. The sample as a whole holds a higher share of hits than the screen did.

SMILES | T cruzi growth-1 | GASC1 inh | IDH1 R132H inh | T cruzi growth-2 | T cruzi growth-3 | NIH3T3 tox | 3T3 cytotox 2
Cc1ccc(-c2nc(S(=O)(=O)c3ccc(Cl)cc3)c(SCC(N)=O)o2)cc1 | / | / | 0 | / | / | / | /
COc1ccc(NC(=O)CN2CCOCC2)c([N+](=O)[O-])c1 | / | / | 0 | / | / | / | /
Cc1ccccc1-c1ccc([C@H]2[C@@H](CO)N3CCCCN(C(=O)Nc4ccc(F)cc4)C[C@H]23)cc1 | 101* | -1 | / | 98* | ? | 94* | 103*
O=C(C[C@@H]1CC[C@H]2[C@@H](COC[C@H](O)CN2C(=O)c2ccncc2)O1)NC1CCC1 | 60 | -1 | / | / | / | / | /
COc1ccc(CN2C[C@@H](C)[C@H](OC)CN(C)C(=O)c3ccc(NC(=O)c4nc5ccccc5s4)cc3OC[C@H]2C)cc1 | 91 | 1 | -1 | / | / | / | /
COc1cccc2c1OC1=C(C(=O)CC(C)(C)C1)C2CC(=O)c1ccc(O)cc1 (stereo unspecified) | / | / | 0 | / | / | / | /
CC(C)C#Cc1ccc2c(c1)O[C@H](CN(C)C(=O)c1ccncc1)[C@H](C)CN([C@H](C)CO)S2(=O)=O | 39 | 0 | / | / | / | / | /
C[C@@H]1CN([C@@H](C)CO)S(=O)(=O)c2ccc(Br)cc2O[C@H]1CN(C)C(=O)C1CCCCC1 | 74 | -1 | 0 | / | / | / | /
Cn1c(CN2CCOCC2)nnc1SCC(=O)Nc1ccccc1Br | / | / | 0 | / | / | / | /
COc1ccc(NC(=O)Nc2ccc3c(c2)C(=O)N([C@H](C)CO)C[C@@H](C)[C@@H](CN(C)Cc2ccc(C(F)(F)F)cc2)OCCCC[C@H](C)O3)cc1 | 100* | 0 | / | 85 | 108* | 18 | -4
C[C@@H]1CN([C@H](C)CO)C(=O)c2cc(NS(=O)(=O)c3cccs3)ccc2O[C@@H](C)CCCCO[C@H]1CN(C)Cc1ccncc1 | 36 | 1 | / | / | / | / | /
COc1ccc(NC(=O)CCCC(=O)O)cc1 | / | / | 0 | / | / | / | /
COCCNC(=O)C[C@@H]1C[C@H]2c3cc(NC(=O)Nc4ccc(C(F)(F)F)cc4)ccc3O[C@H]2[C@H](CO)O1 | 123* | 0 | 0 | 42 | -2 | -14 | -2
Cc1ccc(Cl)cc1NC(=O)CC(C(=O)O)N1CCNCC1 (stereo unspecified) | / | / | 0 | / | / | / | /
COC(=O)c1cc(OC)c(OC)cc1NC(=O)COc1ccccc1F | / | / | 0 | / | / | / | /
CC(C)N(Cc1nc(-c2ccc(Cl)cc2)no1)S(=O)(=O)c1cccc([N+](=O)[O-])c1 | / | / | 0 | / | / | / | /
O=S(=O)(Cc1ccc(Cl)cc1)NCc1ccccn1 | / | / | 0 | / | / | / | /
COc1cccc(N(CC(=O)Nc2ccc(OC)c(Cl)c2)S(C)(=O)=O)c1 | / | / | 0 | / | / | / | /
C[C@@H]1CN([C@@H](C)CO)C(=O)CCCn2nncc2CO[C@H]1CN(C)Cc1ccc(C(=O)Nc2ccccc2N)cc1 | 110* | 4 | / | 101* | 107* | 9 | 36*
C[C@H](CO)N1C[C@H](C)[C@@H](CN(C)Cc2ccc(Oc3ccccc3)cc2)Oc2ncc(-c3ccncc3)cc2C1=O | 109* | 4 | 0 | 111* | 75 | 28 | 105*
O=C(C[C@H]1CC[C@H]2[C@@H](COC[C@@H](O)CN2C(=O)Nc2cccc(Cl)c2)O1)N1CCCCC1 | 13 | 2 | / | / | / | / | /
Cn1cnc(S(=O)(=O)N2CCCCN3[C@H](C2)[C@@H](c2ccc(-c4ccccc4)cc2)[C@@H]3CO)c1 | 106* | 0 | / | 99* | -13 | 2 | 11
CCC(C)C(O)C(C)(O)/C=C/C1=CC2=CC(=O)C(C)(O)C(O)C2CO1 (stereo unspecified) | / | / | 1 | / | / | / | /
Cc1noc(C)c1NC(=O)Nc1ccc2c(c1)C(=O)N([C@@H](C)CO)C[C@H](C)[C@H](CN(C)C(=O)Nc1ccc(C(F)(F)F)cc1)OCCCC[C@H](C)O2 | 110* | -2 | 0 | 96* | 78 | 3 | -9
C[C@@H](O)C#Cc1ccc([C@H]2[C@H](CO)N3CCCCN(C(=O)c4cccc(F)c4)C[C@@H]23)cc1 | 97* | -1 | / | 107* | 79 | 4 | 50*
SMILES | T cruzi growth-1 | GASC1 inh | IDH1 R132H inh | T cruzi growth-2 | T cruzi growth-3 | NIH3T3 tox | 3T3 cytotox 2
C[C@@H]1CN([C@@H](C)CO)C(=O)c2c(c3ccccc3n2C)-c2ccccc2CO[C@H]1CN(C)S(=O)(=O)c1ccccc1F | 70 | -2 | / | / | / | / | /
O=C(Cn1c2ccccc2n2ncnc12)c1ccc(-c2ccccc2)cc1 | / | / | -1 | / | / | / | /
C[C@H]1CN([C@@H](C)CO)C(=O)c2cccc(NC(=O)c3nc4ccccc4s3)c2O[C@H]1CN(C)Cc1ccc(Cl)c(Cl)c1 | 97* | -4 | / | 112* | 73 | 47* | 54*
COc1ccc(S(=O)(=O)N(C)CC(=O)Nc2cccc(C(F)(F)F)c2)cc1Cl | / | / | 0 | / | / | / | /
CN(C)c1ccc2c(c1)[C@@H]1C[C@@H](CC(=O)NCc3cc(F)ccc3F)O[C@H](CO)[C@@H]1O2 | 36 | 5 | -3 | / | / | / | /
CS(=O)(=O)N(CC(=O)Nc1cc(Cl)ccc1Cl)c1cc(Cl)c(Cl)cc1Cl | / | / | 0 | / | / | / | /
CCc1cnc(N2[C@H](C#N)[C@H](c3ccc(C#CC(C)C)cc3)[C@@H]2CO)s1 | 96* | -1 | / | 100* | 113* | 6 | 0
COc1ccc(C#Cc2ccc([C@H]3[C@@H](CO)N4CCCCN(S(=O)(=O)c5ccccc5)C[C@H]34)cc2)cc1 | 101* | -1 | / | 98* | 76 | 25 | 104*
CCn1c(SCC(=O)Nc2ccccc2-c2ccccc2)nnc1-c1cccs1 | / | / | 0 | / | / | / | /
O=C(COc1ccc2ccccc2c1)Nc1ccccc1C(=O)Nc1ccccc1 | / | / | -1 | / | / | / | /
Cc1ccccc1-c1ccc([C@H]2[C@@H](CO)N3CCCCN(S(=O)(=O)c4ccc(F)cc4)C[C@H]23)cc1 | 109* | -2 | / | 98* | ? | 12 | 105*
CS(=O)(=O)N1CCCCN2[C@H](CO)[C@H](c3ccc(C4=CCCC4)cc3)[C@@H]2C1 | 51 | -1 | / | / | / | / | /
O=C(Nc1cc(F)ccc1F)N1CCCCN2[C@H](C1)[C@H](c1ccc(-c3cncnc3)cc1)[C@@H]2CO | 103* | 0 | / | 6 | 9 | -22 | 4
COC(=O)[C@H]1[C@H](CO)[C@H]2Cn3c(ccc(-c4ccccc4)c3=O)[C@H]2N1Cc1cccc(F)c1 | 87 | 0 | / | / | / | / | /

Source: PubChem BioAssay (Broad Institute)
